The results in this text go back to ChEMBL document CHEMBL1914453, “1,1-Diarylalkenes as anticancer agents: dual inhibitors of tubulin polymerization and phosphodiesterase 4” (Bioorg Med Chem, 2011).

Series [1] concerns HCT-116. The series can be described thus: Cytotoxicity against human HCT116 cells assessed as reduction of [3H]thymidine incorporation after 72 hrs by scintillation counting. The format is functional, cell-based. In outline:
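HCT-116 cells were seeded 24 h before compound and treated with serial dilutions in triplicate for 72 h at 37 °C. [³H]thymidine (1 µCi per well) was added for the last 6 h, and incorporation was read by scintillation counting. IC50 came from nonlinear sigmoidal regression (top 100%, bottom 0%, variable slope). Values are means of at least three independent determinations, with SEM from the individual IC50s.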
On the technique in general: Dividing cells build labelled thymidine or BrdU into new DNA.

The test system of series [2] is PBMC. The series can be described thus: Inhibition of LPS-induced TNFalpha production in human PBMC preincubated 1 hr prior to LPS stimulation measured after 18 to 20 hrs by ELISA. The format is functional, cell-based. In outline:
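PBMC were isolated by Ficoll-Hypaque density centrifugation and plated at 2 × 10⁵ cells in triplicate. Compounds in DMSO (0.25% final) were added 1 h before stimulation with LPS from S. abortus equi at 1 ng/ml. After 18–20 h at 37 °C in 5% CO₂, supernatant TNF-α was measured by ELISA. IC50 values are means of at least three determinations.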
For orientation: An ELISA detects its analyte on a solid surface through an enzyme-linked reagent.

Series [3] deals with Phosphodiesterase 4 (Homo sapiens, UniProt P27815+Q08499+Q07343+Q08493). The series can be described thus: Inhibition of human PDE4 expressed in U937 cells using [3H]cAMP as substrate after 30 mins. The settings on record: u-937. In outline:
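PDE4 was purified from U937 human monocytic cells by gel filtration. Reactions ran in 50 mM Tris–HCl pH 7.5 with 5 mM MgCl₂, 1 µM cAMP and 10 nM [³H]-cAMP for 30 min at 30 °C. They were stopped by boiling, treated with snake venom (1 mg/ml) and separated on ion-exchange resin. Substrate consumption stayed below 15%. IC50 values are means of at least three determinations, with SEM.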

Series [4] in a line: Inhibition of tubulin polymerization at 5 uM after 60 mins by spectrophotometry.
A short description of series [5]: Inhibition of tubulin polymerization at 10 uM after 60 mins by spectrophotometry.
Series [6] relates to Plasma. The experiment in a line: Stability in human plasma assessed as formation of (E/Z)-3-(3-Ethoxy-4-methoxyphenyl)-3-(3-hydroxy-4- methoxyphenyl)acrylonitrile […] by LC-MS/MS analysis. The format is ADME, cell-free. The note with it: 20 min.

On to `COc1cc(OC)cc(C(=CC(C)=O)c2ccc(OC)c(OC)c2)c1`, for which the IC50 in series [1] was over 10000 nM; in series [2] it was 750 nM; in series [3], 140 nM.
`COc1cc(OC)cc(C(=CC#N)c2ccc(OC)c(N)c2)c1` yielded an inhibition in series [4] of 76%. Besides, the IC50 is 1.4 nM in series [1], 11 nM in series [2] and 9800 nM in series [3].
For `COc1cc(OC)cc(C(=CC#N)c2ccccc2)c1`, the IC50 in series [1] is 970 nM; in series [2], 2400 nM; in series [3], 1900 nM.
The corresponding values for `CCOc1cc(C(=CC#N)c2ccc(S(C)(=O)=O)cc2)ccc1OC` are over 10000 nM, 130 nM and 200 nM.
On to `COc1cccc(C(=CC#N)c2cc(OC)cc(OC)c2)c1`, for which the inhibition in series [5] turned out to be 88%; in series [4], 67%. Moreover, the IC50 in series [1] is 15 nM; in series [2], 290 nM; in series [3] it was 3400 nM.
For `COc1ccc(C(=CC#N)c2cc(OC)cc(OC)c2)cc1`, the values for the IC50 in series [1], in series [2] and in series [3] were 1.2 nM, 440 nM and 3800 nM, respectively.
The corresponding values for `C=C(c1ccc(OC)c(O)c1)c1ccc(OC)c(OCC)c1` are 36 nM, 29 nM and 380 nM.
The corresponding values for `CCOc1cc(C(=CC#N)c2ccc(OC)c(O)c2)ccc1OC` are 15 nM, 44 nM and 91 nM.
For `COc1ccc(C(=CC#N)c2cc(OC)c(OC)c(OC)c2)cc1N`, in that order: 1.8 nM, 200 nM and over 10000 nM.
Take `COc1cc(OC)cc(/C(=C/C#N)c2ccc(OC)c(OC)c2)c1`: the IC50 in series [1] was 110 nM; in series [2] it was 650 nM; in series [3] it was 730 nM.
For `COc1cc(OC)cc(C(=CCCN(C)C)c2ccc(OC)c(OC)c2)c1`, the IC50 in series [1], in series [2] and in series [3] was over 10000 nM in each case.
With `CCOc1cc(C(=CC#N)c2ccc(OC)c(-n3cccc3)c2)ccc1OC`, the IC50 was 49 nM in series [1], 67 nM in series [2] and 70 nM in series [3].
`COc1ccc(C(=CC#N)c2ccc(OC)c(OC)c2)cc1`: the IC50 in series [1] came out at 24 nM; in series [2], 350 nM; in series [3] it was 190 nM.
For `COc1cccc(C(=CC#N)c2ccc(OC)c(OC)c2)c1`, the IC50 turned out to be 310 nM in series [1], 660 nM in series [2] and 160 nM in series [3].
For `CCOc1cc(C(=CC#N)c2ccc(OC)c(C)c2)ccc1OC`, the values for the IC50 in series [1], in series [2] and in series [3] were 87 nM, 100 nM and 82 nM, respectively.
With `CCOc1cc(C(=CC#N)c2ccc(NC)cc2)ccc1OC`, the IC50 stood at 55 nM in series [1], 140 nM in series [2] and 41 nM in series [3].
The corresponding values for `CCOc1cc(C(=CC#N)c2ccc(OC)c(OC)c2)ccc1OC` are 200 nM, 180 nM and 83 nM.
In turn, `COc1ccc(/C=C\c2cc(OC)c(OC)c(OC)c2)cc1O` [COMBRETASTATIN A4] yielded an inhibition in series [4] of 88%. Besides, the IC50 in series [1] was 0.74 nM; in series [2] it was 11 nM; in series [3] it was over 10000 nM.
Take `COc1cc(OC)cc(C(=CC(=O)O)c2ccc(OC)c(OC)c2)c1`: the IC50 in series [1], in series [2] and in series [3] was over 10000 nM throughout.
Consider `C=C(c1cc(OC)cc(OC)c1)c1ccc(OC)c(OC)c1`, for which the IC50 was over 10000 nM in series [1], 4800 nM in series [2] and 2200 nM in series [3].
Take `C=C(c1cc(OC)cc(OC)c1)c1ccc(OC)c(N)c1`: the IC50 was 13 nM in series [1], 330 nM in series [2] and over 10000 nM in series [3].
On to `CCOc1cc(C(=CC#N)c2ccc(OC)c(OC(=O)[C@H](C)N)c2)ccc1OC.Cl`, for which the IC50 in series [1] stood at 17 nM; in series [2] it was 57 nM; in series [3] it was 69 nM. Further, the Stability entry in series [6] is on record as “Unstable”.
Turning to `COC=C(c1cc(OC)cc(OC)c1)c1ccc(OC)c(OC)c1`, the IC50 was over 10000 nM in series [1], 6300 nM in series [2] and 3600 nM in series [3].
In the case of `CCOc1cc(C(=CC#N)c2ccc(OC)c(OC(=O)N(C)C)c2)ccc1OC`, the IC50 is over 10000 nM in series [1], 240 nM in series [2] and 120 nM in series [3].
Take `CCOc1cc(C(=C(F)F)c2ccc(OC)c(O)c2)ccc1OC`: the IC50 is 74 nM in series [1], 54 nM in series [2] and 360 nM in series [3].
For `CCC=C(c1cc(OC)cc(OC)c1)c1ccc(OC)c(OC)c1`, in that order: over 10000 nM, over 10000 nM and 2000 nM.
For the molecule `CCOc1cc(C(=CC#N)c2ccc(OC)c(OCC)c2)ccc1OC`, the IC50 worked out at 440 nM in series [1], 48 nM in series [2] and 70 nM in series [3].
For `C=C(c1cc(OC)cc(OC)c1)c1ccc(OC)c(O)c1`, in that order: 21 nM, 3000 nM and over 10000 nM.
For `C=C(c1ccc(OC)c(N)c1)c1ccc(OC)c(OCC)c1`, the IC50 in series [1] was found to be 38 nM; in series [2], 380 nM; in series [3], 680 nM.
Take `COc1cc(OC)cc(C(=CC#N)c2ccc(OC)c(NC(C)=O)c2)c1`: the inhibition in series [5] was determined as 74%; in series [4] it was 46%. In addition, the IC50 in series [1] was 92 nM; in series [2] it was 66 nM; in series [3], over 10000 nM.
Consider `CCOc1cc(C(=CC#N)c2ccc(OC)c(F)c2)ccc1OC`, for which the IC50 in series [1] worked out at 130 nM; in series [2], 31 nM; in series [3] it was 70 nM.
Regarding `CCOc1cc(C(=CC#N)c2cccc(OC)c2)ccc1OC`, the IC50 stood at 450 nM in series [1], 230 nM in series [2] and 110 nM in series [3].
In the case of `COc1cc(C(=CC#N)c2cc(OC)c(OC)c(OC)c2)cc(OC)c1OC`, the IC50 in series [1] was over 10000 nM; in series [2], 870 nM; in series [3], 2400 nM.
The corresponding values for `COc1cc(OC)cc(/C(=C\C#N)c2ccc(OC)c(OC)c2)c1` are 11 nM, 93 nM and 150 nM.
Regarding `COC(=O)C=C(c1cc(OC)cc(OC)c1)c1ccc(OC)c(OC)c1`, the results for the IC50 in series [1], in series [2] and in series [3] were over 10000 nM, 5400 nM and 1300 nM, respectively.
The corresponding values for `COc1ccc(C(=CC#N)c2ccc(OC)c(OC)c2)cc1OC` are 140 nM, 600 nM and 310 nM.
The corresponding values for `CC=C(c1ccc(OC)c(N)c1)c1ccc(OC)c(OCC)c1` are 110 nM, 2800 nM and 590 nM.
As for `COc1cc(OC)cc(C(=CC#N)c2ccc(OC)c(O)c2)c1`, the inhibition in series [4] worked out at 77%. In addition, the IC50 in series [1] worked out at 2.5 nM; in series [2] it was 1.2 nM; in series [3] it was 2400 nM.
Regarding `COc1cc(OC)cc(C(=CC#N)c2ccc(OC)c(OC)c2)c1`, the inhibition in series [5] was 84%; in series [4], 65%. The figures for the IC50 in series [1], in series [2] and in series [3] were 18 nM, 270 nM and 350 nM, respectively.
Consider `C#CC=C(c1cc(OC)cc(OC)c1)c1ccc(OC)c(OC)c1`, for which the values for the IC50 in series [1], in series [2] and in series [3] were over 10000 nM, 7200 nM and 3500 nM, respectively.
The corresponding values for `COc1ccc(C(=CC#N)c2cc(OC)c(OC)c(OC)c2)cc1OC` are 41 nM, 540 nM and 1800 nM.
For the molecule `CC=C(c1cc(OC)cc(OC)c1)c1ccc(OC)c(OC)c1`, the IC50 in series [1] was determined as 480 nM; in series [2] it was 2600 nM; in series [3], 1500 nM.
Turning to `CCOc1cc(C(=CC#N)c2ccc(OC)c(OC(=O)CN)c2)ccc1OC.Cl`, the IC50 in series [1] was determined as 19 nM; in series [2] it was 58 nM; in series [3], 49 nM. Besides, the Stability entry in series [6] is “Unstable”.
With `CC=C(c1cc(OC)cc(OC)c1)c1ccc(OC)c(O)c1`, the IC50 in series [1] is 30 nM; in series [2], 150 nM; in series [3] it was over 10000 nM.
`COc1cc(OC)cc(C(=Cc2ccccc2)c2ccc(OC)c(O)c2)c1`: the IC50 in series [1], in series [2] and in series [3] was over 10000 nM in each case.
`COc1cc(OC)cc(C(=CC(N)=O)c2ccc(OC)c(OC)c2)c1`: the IC50 was over 10000 nM in series [1], 5500 nM in series [2] and 6700 nM in series [3].
As to `CCOc1cc(C(=CC#N)c2ccc(N(C)C)cc2)ccc1OC`, the IC50 in series [1] was determined as 31 nM; in series [2], 130 nM; in series [3], 52 nM.

In general, IC50 refers to the point on the concentration scale where inhibition reaches its midpoint. For orientation: inhibition means the relative decrease from the control value, in per cent. The low end stands for a weak effect, the high end for a strong effect.
